Results from PubChem BioAssay AID504383 (The Scripps Research Institute Molecular Screening Center, 2011).
The campaign covered roughly 2,500 compounds. About 1,200 (48%) were called active. The set was probably picked from earlier hits. The list shows a part of the results. Values without a mark were called inactive.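 Rule for the calls: active = mean activation above the low control average plus 3 SD, as set in the primary screen (cut at about 12% in these data); inactive = the rest.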

Target: Troponin I, cardiac muscle (Homo sapiens) + Troponin T, cardiac muscle (Homo sapiens) + Troponin C, slow skeletal and cardiac muscles (Homo sapiens) (UniProt P19429+P45379+P63316)
Experiment: cardiac RTF calcium sensitivity activators, confirmation, biochemical, IANBD-TnC fluorescence, triplicate (AID 504383);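 note: 0% = DMSO at 0.472 mM calcium and 100% = DMSO at 2.9 mM calcium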
Conditions: IANBD-labeled cardiac RTF, Ca2+ sensitivity fluorescence; at 7.2 µM; active compounds read high; scaled from EC20 to saturating calcium; tested at EC20 calcium, 0.472 mM
Procedure, shortened: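 Material: labelled regulated thin filaments; Reagent: 0.472 mM calcium; Incubation: 15 min compound incubation with filaments at 25 °C; Detection: filament fluorescence intensity; Evaluation: fluorescence increase normalised to calcium controls; Benchmarks: low control EC20 calcium, high control EC100 calcium.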

Which activation does the source give for CCC(C)(C)NC(=O)C(c1ccc(F)cc1)N(Cc1ccco1)C(=O)c1cnccn1 (centres undefined) here?
Its activation is 70.6% (active).

COc1ccc(C(=O)c2ccsc2N)cc1 was tested. Which activation did it give?
The activation was 22% (active).

For COC(=O)C1=C(O)/C(=C\c2ccc(CNS(=O)(=O)c3ccc(Cl)cc3)o2)N=C1C, which activation is on record?
The activation was 9.05%.

O=C(Nc1cc2c(cc1Br)OCCCO2)c1cccnc1 was tested. Which activation did it give?
The activation was 2.74%.

How did the activation turn out when O=C(Nc1ccccc1C(=O)N/N=C/c1ccco1)c1ccc(F)cc1 was run?
The activation was 10.3%.

COc1cccc(OCCCn2cc(/C=C3/C(=N)N4C=C(C)SC4=NC3=O)c3ccccc32)c1 was tested. Which activation did it give?
The activation was 9.3%.

Cc1ccc(NC(=O)Nc2ccc(F)cc2)cc1Cl was tested. Which activation did it give?
The activation was 20.6% (active).

With CC(=O)NN1C(=O)/C(=C\c2ccc(O)cc2)SC1=S as the molecule, how does the activation read?
Its activation is 12.5% (active).

For C(=N\c1nc2ccccc2n1CCN1CCOCC1)/c1cccs1, which activation is on record?
Its activation is 2.67%.

With CCOC(=O)c1cnc(SC)nc1Oc1cccc(NS(=O)(=O)c2ccc(Cl)cc2)c1 as the molecule, how does the activation read?
Its activation is 14.8% (active).

With CC(=O)Nc1ccc(Nc2c3c4c(cccc4n(C)c2=O)C(=O)c2ccccc2-3)cc1 as the molecule, how does the activation read?
Its activation is 26.1% (active).

For CCNc1nc(SCC(N)=O)nc2sc3c(c12)CCN(C)C3, which activation is on record?
Its activation is 6.59%.

With CN1CC=C2C(C#N)=C(N)C(C#N)(C#N)[C@H](c3cccc(Cl)c3)C2C1 (some centres undefined) as the molecule, how does the activation read?
The activation was 24.5% (active).

Which activation does the source give for CCCNC(=O)Cn1c(=O)/c(=C/c2ccc(-c3ccc([N+](=O)[O-])cc3)o2)s/c1=C\C(=O)C(C)(C)C here?
Its activation is 29.9% (active).

Which activation does the source give for Cc1ccc(O)c(C(=O)c2cc(C#N)c(=O)n(-c3nccs3)c2)c1 here?
Its activation is 8.02%.

CCCOc1cc(N(CC)CC)ccc1/C=C(/C#N)c1nc2ccc(C)cc2[nH]1 was tested. Which activation did it give?
The activation was 30.9% (active).

Which activation does the source give for Cc1cc(S(=O)(=O)Cc2noc(-c3c(C)noc3C)n2)c(C)cc1Cl here?
Its activation is 5.06%.

With O=C(NCCc1ccccc1)C1CCN(c2ncccn2)CC1 as the molecule, how does the activation read?
The activation was 2.88%.

With CSc1nc(C)nc(N/C=C(\C#N)S(=O)(=O)c2ccccc2Cl)n1 as the molecule, how does the activation read?
The activation was 6.97%.

How did the activation turn out when CCN(CC)c1ccc(/C=C(\C#N)C(=O)c2ccc(Br)cc2)cc1 was run?
Its activation is 3.52%.

Which activation does the source give for CC1=NN(c2ccc(Br)cc2)C(=O)/C1=C/c1ccc(-c2ccccc2C(=O)O)o1 here?
The activation was 10.1%.

How did the activation turn out when CNC(=S)N1N=C(c2ccc(Br)cc2)CC1c1ccc(N(C)C)cc1 (centres undefined) was run?
The activation was 31% (active).

For C#Cc1ccc([C@@H]2C=C(C(=O)OCC=C)O[C@H](OCCCCO)C2)cc1, which activation is on record?
The activation was 9.72%.

Which activation does the source give for CCN1C(=O)c2cccc3c(NC(=O)c4ccc5c(c4)OCCO5)ccc1c23 here?
The activation was 1730% (active).

Which activation does the source give for CCC(=O)N/C(=N/c1nc(C)cc(C)n1)Nc1ccccc1 here?
The activation was 7.51%.

For CN(C)c1ccc2nc3c(=O)[nH]c(=O)nc-3n(CC(O)C(O)C(O)CO)c2c1 (centres undefined), which activation is on record?
The activation was 10.2%.

Which activation does the source give for O=C(CNCc1cccs1)Nc1ccc(S(=O)(=O)N2CCCCC2)cc1 here?
The activation was 66.4% (active).

How did the activation turn out when Cc1cccc(OCc2nn[nH]n2)c1C was run?
Its activation is 9.03%.

For CCn1c(NC(=O)Nc2cccc(C)c2C)cc2sccc21, which activation is on record?
Its activation is 12.6% (active).

Which activation does the source give for CC(=O)Nc1ccccc1C(=O)C(=O)Nc1ccc(F)c(Cl)c1 here?
Its activation is 7.61%.

For C/C(=N\Nc1ccc([N+](=O)[O-])cc1[N+](=O)[O-])c1cccnc1, which activation is on record?
The activation was 17% (active).

CCC(c1nnnn1C1CCCCC1)N1CCN(C(=O)c2ccco2)CC1 (centres undefined) was tested. Which activation did it give?
The activation was 23.4% (active).

With CN(C)c1ccc(N=Cc2nc(-c3ccccc3)oc2O)cc1 as the molecule, how does the activation read?
Its activation is 37.2% (active).

With CCCC1C(c2ccccc2)C(C#N)(C#N)C2(C#N)CC1(N)NC2=O (centres undefined) as the molecule, how does the activation read?
Its activation is 10.5%.

For CCCCN=C1N/C(=C\c2ccco2)C(=O)N1c1ccccc1, which activation is on record?
Its activation is 370% (active).

For CC1(C)CC(=O)C=C(NCc2ccc(Cl)c(Cl)c2)C1, which activation is on record?
Its activation is 3.4%.

With C=CCN1C(=O)/C(=C/c2ccc(O)c(OC)c2)S/C1=N/c1nccs1 as the molecule, how does the activation read?
The activation was 5.76%.

For O=C(NN1C(=O)/C(=C/c2ccc(O)cc2)SC1=S)c1cccc(O)c1, which activation is on record?
Its activation is 12.5% (active).

With Cc1nc([N+](=O)[O-])c(Br)n1CC(=O)c1ccc2ccccc2c1 as the molecule, how does the activation read?
The activation was 10.5%.

How did the activation turn out when CC1(c2cccc(Br)c2)NC(=O)NC1=O (centres undefined) was run?
Its activation is 52.2% (active).

Which activation does the source give for COc1ccc(C(=O)c2sc3nc(C)cc(-c4cccs4)c3c2N)cc1 here?
Its activation is 24.7% (active).

Which activation does the source give for CC(C)CCNC(=O)c1ccc2c(SCC(=O)O)c3c(nc2c1)CCC3 here?
Its activation is 35.4% (active).

For CN1/C(=C\C=C(/C#N)C(=O)Nc2ccccc2F)C(C)(C)c2ccccc21, which activation is on record?
Its activation is 5.14%.

Which activation does the source give for Cc1ccc(/C=C2/SC(=O)NC2=S)o1 here?
Its activation is 29.6% (active).
